Experimental data from publication PMC8268672 (Bioorganic Chemistry, 2021).
Values after ≈ are worked out from the molar mass of the structure shown. Where two headings read alike, the source gives them in different places.

Tests used:
[1] = test system: Escherichia coli (ATCC 8739); assay: MIC, broth microdilution; assay type: cell-based; details: ATCC8739, read-out: Minimum inhibitory concentration (MIC), EC
Outline: (§1)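 Broth microdilution per CLSI in Mueller-Hinton broth, using two-fold serial dilutions of test compound and reference drugs from 512 to 0.25. Bacterial broth cultures were grown 2-6 h to 0.5 McFarland turbidity, then diluted with sterile solution to the final inoculum. MIC is reported in µg/mL.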

[2] = test system: Pseudomonas aeruginosa (MCCB 0035); assay: MIC, broth microdilution; assay type: cell-based; details: read-out: Minimum inhibitory concentration (MIC), PA
Outline: as §1

[3] = test system: Klebsiella aerogenes (NCIM-2098); assay: MIC, broth microdilution; assay type: cell-based; details: NCIM2098, read-out: Minimum inhibitory concentration (MIC), KA
Outline: (§2)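 Antibacterial MICs by CLSI broth microdilution in Mueller-Hinton broth. Test compounds and standard drugs are serially diluted two-fold from 512 to 0.25. The bacterial broth culture is grown 2-6 h to a 0.5 McFarland turbidity, then adjusted with sterile solution to the final inoculum.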

[4] = test system: Staphylococcus aureus (ATCC 29213); assay: MIC, broth microdilution; assay type: cell-based; details: ATCC29213, read-out: Minimum inhibitory concentration (MIC), SA
Outline: as §2

[5] = test system: Bacillus cereus (NCIM-2458); assay: MIC, broth microdilution; assay type: cell-based; details: NCIM2458, read-out: Minimum inhibitory concentration (MIC), BC
Outline: as §1

[6] = test system: Aspergillus niger (NCIM 2191); assay: MIC, broth microdilution; assay type: cell-based; details: NCIM2191, read-out: Minimum inhibitory concentration (MIC), AN
Outline: (§3)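 Antifungal MICs by CLSI broth microdilution in Sabouraud liquid medium. Test compounds and standard drugs are serially diluted two-fold from 512 to 0.25. The fungal broth culture is grown 24 h at 35 °C to a 0.5 McFarland turbidity, then adjusted with sterile solution to the final inoculum.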

[7] = test system: Candida albicans (NCIM 2087); assay: MIC, broth microdilution; assay type: cell-based; details: NCIM2087, read-out: Minimum inhibitory concentration (MIC), CA
Outline: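 CLSI broth microdilution in Sabouraud liquid medium, with test compound two-fold serially diluted from 512 to 0.25. Fungal broth culture grown 24 h at 35 °C to 0.5 McFarland turbidity, then adjusted with sterile solution to a final […] inoculum. MIC expressed in µg/mL.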

[8] = test system: Aspergillus fumigatus (NCIM 2081); assay: MIC, broth microdilution; assay type: cell-based; details: NCIM2081, read-out: Minimum inhibitory concentration (MIC), AF
Outline: as §3

[9] = test system: Cryptococcus neoformans (ATCC 9011); assay: MIC, broth microdilution; assay type: cell-based; details: ATCC9011, read-out: Minimum inhibitory concentration (MIC), CN
Outline: as §3

[10] = test system: Escherichia coli (ATCC 8739); assay: Agar disk diffusion, inhibition zone; assay type: cell-based; details: 100 µg/8 mm disc, triplicate, mean ± SD
Outline: (§4)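 Agar disk diffusion on Mueller-Hinton agar plates seeded with a standard bacterial suspension. Test compound stock in DMSO, diluted with distilled water; 8 mm sterile filter-paper discs soaked in the solution. Ampicillin was the reference. Plates incubated at 35 °C for 24 h, in triplicate. Read-out is the average inhibition-zone diameter (mm) around each disc.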

[11] = test system: Pseudomonas aeruginosa (MCCB 0035); assay: Agar disk diffusion, inhibition zone; assay type: cell-based; details: 100 µg/8 mm disc, triplicate, mean ± SD
[12] = test system: Salmonella typhimurium (NCIM-2501); assay: Agar disk diffusion, inhibition zone; assay type: cell-based; details: 100 µg/8 mm disc, triplicate, mean ± SD
[13] = test system: Klebsiella aerogenes (NCIM-2098); assay: Agar disk diffusion, inhibition zone; assay type: cell-based; details: 100 µg/8 mm disc, triplicate, mean ± SD
[14] = test system: Staphylococcus aureus (ATCC 29213); assay: Agar disk diffusion, inhibition zone; assay type: cell-based; details: 100 µg/8 mm disc, triplicate, mean ± SD
Outline: as §4

[15] = test system: Bacillus cereus (NCIM-2458); assay: Agar disk diffusion, inhibition zone; assay type: cell-based; details: 100 µg/8 mm disc, triplicate, mean ± SD
[16] = test system: Lactobacillus casei (NCIM-2651); assay: Agar disk diffusion, inhibition zone; assay type: cell-based; details: 100 µg/8 mm disc, triplicate, mean ± SD
[17] = test system: Streptococcus pneumonia (ATCC 49619); assay: Agar disk diffusion, inhibition zone; assay type: cell-based; details: 100 µg/8 mm disc, triplicate, mean ± SD
[18] = test system: Aspergillus niger (NCIM 2191); assay: Agar disk diffusion, inhibition zone; assay type: cell-based; details: 100 µg/8 mm disc, triplicate, mean ± SD
Outline: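 For the fungal strain, discs soaked in test compound solution (DMSO stock diluted with distilled water) sat on seeded Mueller-Hinton agar. Clotrimazole was the reference. Incubation ran 48 h at 35 °C, in triplicate. Zone of growth inhibition recorded in mm as the mean diameter around each disc.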

[19] = test system: Candida albicans (NCIM 2087); assay: Agar disk diffusion, inhibition zone; assay type: cell-based; details: 100 µg/8 mm disc, triplicate, mean ± SD
[20] = test system: Aspergillus fumigatus (NCIM 2081); assay: Agar disk diffusion, inhibition zone; assay type: cell-based; details: 100 µg/8 mm disc, triplicate, mean ± SD
[21] = test system: Cryptococcus neoformans (ATCC 9011); assay: Agar disk diffusion, inhibition zone; assay type: cell-based; details: 100 µg/8 mm disc, triplicate, mean ± SD
[22] = test system: Vaccinia virus; assay: microbe, parasite or virus in culture; assay type: cell-based; details: Orthopoxvirus vaccinia, HEL, read-out: Antiviral EC50, Vaccinia virus
[23] = test system: Adeno virus-2; assay: CPE reduction assay in HEL cells; assay type: cell-based; details: read-out: Antiviral EC50, Adeno virus-2
[24] = test system: Human Coronavirus (229E); assay: CPE reduction assay in HEL cells; assay type: cell-based; details: read-out: Antiviral EC50, Human Coronavirus (229E)
[25] = test system: Para-influenza-3 virus; assay: CPE reduction assay in Vero cells; assay type: cell-based, Parainfluenza-3 virus; details: Vero, read-out: Antiviral EC50, Para-influenza-3 virus
[26] = test system: Reovirus-1; assay: CPE reduction assay in Vero cells; assay type: cell-based; details: read-out: Antiviral EC50, Reovirus-1
[27] = test system: Sindbis virus; assay: CPE reduction assay in Vero cells; assay type: cell-based; details: read-out: Antiviral EC50, Sindbis virus
[28] = test system: Coxsackie virus B4; assay: CPE reduction assay in Vero cells; assay type: cell-based; details: Enterovirus B, read-out: Antiviral EC50, Coxsackie virus B4
[29] = test system: Punta Toro virus; assay: CPE reduction assay in Vero cells; assay type: cell-based; details: read-out: Antiviral EC50, Punta Toro virus
[30] = test system: Yellow Fever virus; assay: microbe, parasite or virus in culture; assay type: cell-based; details: Yellow fever virus, Vero, read-out: Antiviral EC50, Yellow Fever virus
[31] = test system: Influenza A/H1N1 A/Ned/378/05; assay: CPE reduction assay in MDCK cells; assay type: cell-based; details: Influenza A virus
[32] = test system: Influenza A/H3N2 A/HK/7/87; assay: CPE reduction assay in MDCK cells; assay type: cell-based; details: Influenza A virus
[33] = test system: Influenza B B/Ned/537/05; assay: CPE reduction assay in MDCK cells; assay type: cell-based; details: Influenza B virus, read-out: Antiviral EC50, Influenza B B/Ned/537/05, MTS
[34] = test system: Human embryonic lung (HEL) cells; details: HEL cell cultures; microscopically detectable alteration of normal cell morphology
[35] = test system: Vero cells; details: Vero cell cultures; microscopically detectable alteration of normal cell morphology
[36] = test system: Madin Darby canine kidney (MDCK) cells; details: dog
[37] = test system: MT4 cells; details: MT4 cell cultures; colorimetric MTT cell viability assay
[38] = read-out: Antiviral EC50, Influenza A/H1N1 A/Ned/378/05, MTS
[39] = read-out: Antiviral EC50, Influenza A/H1N1 A/Ned/378/05, visual CPE score
[40] = read-out: Antiviral EC50, Influenza A/H3N2 A/HK/7/87, MTS
[41] = read-out: Antiviral EC50, Influenza A/H3N2 A/HK/7/87, visual CPE score

| SMILES | MIC [1] [µg/mL] | MIC [2] [µg/mL] | MIC [3] [µg/mL] | MIC [4] [µg/mL] | MIC [5] [µg/mL] | MIC [6] [µg/mL] | MIC [7] [µg/mL] | MIC [8] [µg/mL] | MIC [9] [µg/mL] | Diameter of growth inhibition zone, EC [10] [mm] | EC50 [23] [µM] | EC50 [24] [µM] | EC50 [25] [µM] | EC50 [26] [µM] | EC50 [27] [µM] | EC50 [28] [µM] | EC50 [29] [µM] | EC50 [30] [µM] | Minimum cytotoxic conc. [35] [µM] | Cytotoxicity, Minimum cytotoxic conc. [36] [µM] | also measured |
| --- | --- | --- | --- | --- | --- | --- | --- | --- | --- | --- | --- | --- | --- | --- | --- | --- | --- | --- | --- | --- | --- |
| Cc1ccc(S(=O)(=O)N2C(=O)CSC2c2ccccc2)cc1 (stereo not shown) [5a, 3-[(4-Methylphenyl)sulfonyl]-2-phenyl-1,3-thiazolidin-4-one] | 64 (≈ 192 µM) | 128 (≈ 384 µM) | > 256 | 64 (≈ 192 µM) | 128 (≈ 384 µM) | 32 (≈ 96 µM) | 64 (≈ 192 µM) | 64 (≈ 192 µM) | 128 (≈ 384 µM) | 13.2 ± 1.1 | > 100 | > 100 | > 100 | > 100 | > 100 | > 100 | > 100 | > 100 | >100 | >100 | Diameter of growth inhibition zone, PA [11]: 12.5 ± 0.6 mm; Diameter of growth inhibition zone, ST [12]: 07 ± 1.5 mm; Diameter of growth inhibition zone, KA [13]: 07 ± 1.74 mm; Diameter of growth inhibition zone, SA [14]: 13.8 ± 0.9 mm; Diameter of growth inhibition zone, BC [15]: 08 ± 0.4 mm; Diameter of growth inhibition zone, LC [16]: 10 ± 0.4 mm; Diameter of growth inhibition zone, SP [17]: 08 ± 0.8 mm; Diameter of growth inhibition zone, AN [18]: 10.1 ± 1.1 mm; Diameter of growth inhibition zone, CA [19]: 10.8 ± 2.3 mm; Diameter of growth inhibition zone, AF [20]: 10.2 ± 1.2 mm; Diameter of growth inhibition zone, CN [21]: 8.2 ± 0.5 mm; EC50 [22]: > 100 µM; EC50 [31, 38]: > 100 µM; EC50 [31, 39]: > 100 µM; EC50 [32, 40]: > 100 µM; EC50 [32, 41]: > 100 µM; EC50 [33]: > 100 µM; Minimum cytotoxic conc. [34]: >100 µM; Minimum cytotoxic conc. [37]: >125 µM |
| Cc1ccc(S(=O)(=O)N2C(=O)CSC2c2ccc(C(C)C)cc2)cc1 (stereo not shown) [5n, 3-[(4-Methylphenyl)sulfonyl]-2-[4-(propan-2-yl)phenyl]-1,3-thiazolidin-4-one] | > 256 | > 256 | > 256 | > 256 | > 256 | > 256 | > 256 | > 512 | > 512 | 08 ± 0.65 | > 100 | > 100 | > 100 | > 100 | > 100 | > 100 | > 100 | > 100 | >100 | >100 | Diameter of growth inhibition zone, PA [11]: 8.5 ± 1.5 mm; Diameter of growth inhibition zone, ST [12]: 07 ± 1.5 mm; Diameter of growth inhibition zone, KA [13]: 07 ± 0.7 mm; Diameter of growth inhibition zone, BC [15]: 07 ± 0.1 mm; Diameter of growth inhibition zone, LC [16]: 07 ± 0.30 mm; Diameter of growth inhibition zone, SP [17]: 07 ± 0.6 mm; Diameter of growth inhibition zone, AN [18]: 10 ± 1.2 mm; Diameter of growth inhibition zone, CA [19]: 9 ± 1.5 mm; Diameter of growth inhibition zone, AF [20]: 9.5 ± 0.9 mm; Diameter of growth inhibition zone, CN [21]: 5 ± 0.3 mm; EC50 [22]: > 100 µM; EC50 [31, 38]: > 100 µM; EC50 [31, 39]: > 100 µM; EC50 [32, 40]: > 100 µM; EC50 [32, 41]: > 100 µM; EC50 [33]: > 100 µM; Minimum cytotoxic conc. [34]: >100 µM; Minimum cytotoxic conc. [37]: >125 µM |
| Cc1cn([C@H]2C[C@H](F)[C@@H](CO)O2)c(=O)[nH]c1=O [Alovudine, reference compound] | – | – | – | – | – | – | – | – | – | – | 1.4 | – | – | – | – | – | – | – | – | – | – |
| COc1c(C)c2c(c(O)c1C/C=C(\C)CCC(=O)O)C(=O)OC2 [Mycophenolic acid, mycophenolic acid, reference compound] | – | – | – | – | – | – | – | – | – | – | – | – | 0.4 | 0.4 | 11.7 | > 100 | 1.4 | 0.8 | >100 | – | – |
| NC(=O)c1ncn([C@@H]2O[C@H](CO)[C@@H](O)[C@H]2O)n1 [Ribavirin, reference compound] | – | – | – | – | – | – | – | – | – | – | – | > 250 | 112 | > 250 | > 250 | > 250 | – | > 250 | >250 | ≥100 | – |
| Nc1ccn([C@H]2CC[C@@H](CO)O2)c(=O)n1 [Zalcitabine, reference compound] | – | – | – | – | – | – | – | – | – | – | 50 | – | – | – | – | – | – | – | – | – | – |
